Converted amounts (≈) assume the structure as drawn.
Columns and labels:
[1] = Lethal concentration against Brine Shrimp; assay type: organism-based; settings: artemia, in vivo
Outline: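 Brine shrimp lethality test run by a standard protocol on partitioned fractions, pooled chromatographic fractions and isolated compounds. LC50 values were determined and expressed in µg/mL.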

A498 = assay: Cytotoxicity on kidney carcinoma (A-498) cell line; assay type: functional; settings: Homo sapiens, read-out: ED50 (the source's name)
Outline: (§1)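 Human solid tumour cell line panel tested at the Purdue Cancer Center with a 7-day MTT viability assay under standard protocols. Cell lines were A-549 lung, MCF-7 breast, HT-29 colon, A-498 kidney, PC-3 prostate and PACA-2 pancreatic. Adriamycin served as positive control.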

A549 = assay: Cytotoxicity on lung carcinoma (A-549) cell line; assay type: functional; settings: Homo sapiens, read-out: ED50 (the source's name); outline: as §1
MCF7 = assay: Cytotoxicity on breast carcinoma (MCF-7) cell line; assay type: functional; settings: Homo sapiens, read-out: ED50 (the source's name); outline: as §1
MIA PaCa-2 = assay: Cytotoxicity on pancreatic carcinoma (PACA-2) cell line; assay type: functional; settings: Homo sapiens, read-out: ED50 (the source's name); outline: as §1
HT-29 = assay: Cytotoxicity on adenocarcinoma (HT-29 colon) cell line; assay type: functional; settings: Homo sapiens, read-out: ED50 (the source's name); outline: as §1
PC-3 = assay: Cytotoxicity on prostate adenocarcinoma (PC-3) cell line; assay type: functional; settings: Homo sapiens, read-out: ED50 (the source's name); outline: as §1

C=C(C)[C@]12C[C@@H](C)[C@@]34OC(Cc5ccccc5)(O[C@@H]1[C@@H]3C=C(COC(=O)Cc1ccc(O)c(OC)c1)C[C@]1(O)C(=O)C(C)=CC41)O2 (some centres undefined)
LC50 [1]: 281 µg/mL (≈ 447 µM)
EC50 (A498): 1.08 µg/mL (≈ 1.72 µM)
EC50 (A549): 1.12 µg/mL (≈ 1.78 µM)
EC50 (MCF7): 4.29 µg/mL (≈ 6.82 µM)
EC50 (MIA PaCa-2): 2.44 µg/mL (≈ 3.88 µM)
EC50 (HT-29): 3 µg/mL (≈ 4.77 µM)
EC50 (PC-3): 2.9 µg/mL (≈ 4.61 µM)

CC(=O)OCC1=C[C@H]2[C@@H]3C(C)(C)[C@]3(OC(=O)Cc3ccccc3)C[C@@H](C)[C@]2(O)C2C=C(C)C(=O)[C@@]2(O)C1 (some centres undefined)
LC50 [1]: 12 µg/mL (≈ 23.7 µM)
EC50 (A498): 1.59 µg/mL (≈ 3.13 µM)
EC50 (A549): 26.1 µg/mL (≈ 51.2 µM)
EC50 (MCF7): 41.3 µg/mL (≈ 81.1 µM)
EC50 (MIA PaCa-2): 26.9 µg/mL (≈ 52.9 µM)
EC50 (HT-29): 29.5 µg/mL (≈ 57.9 µM)
EC50 (PC-3): 35.1 µg/mL (≈ 69 µM)

C=C(C)[C@]12C[C@@H](C)[C@@]34OC(Cc5ccccc5)(O[C@@H]1C3C=C(CO)C[C@]1(O)C(=O)C(C)=CC41)O2 (some centres undefined)
EC50 (A498): 1.97 µg/mL (≈ 4.24 µM)
EC50 (A549): 5.41 µg/mL (≈ 11.6 µM)
EC50 (MCF7): 30.9 µg/mL (≈ 66.5 µM)
EC50 (MIA PaCa-2): 3.55 µg/mL (≈ 7.64 µM)
EC50 (HT-29): 7.41 µg/mL (≈ 16 µM)
EC50 (PC-3): 4.56 µg/mL (≈ 9.82 µM)

C/C=C(/C)C(=O)O[C@@]12C[C@@H](C)[C@]3(O)C4C=C(C)C(=O)[C@@]4(O)CC(CO)=C[C@H]3[C@@H]1C2(C)C (some centres undefined)
LC50 [1]: 115 µg/mL (≈ 266 µM)
EC50 (A498): 46 µg/mL (≈ 107 µM)
EC50 (A549): 11.6 µg/mL (≈ 26.9 µM)
EC50 (MCF7): 69.9 µg/mL (≈ 162 µM)
EC50 (MIA PaCa-2): 37.2 µg/mL (≈ 86.5 µM)
EC50 (HT-29): 26.5 µg/mL (≈ 61.6 µM)
EC50 (PC-3): 17.9 µg/mL (≈ 41.6 µM)

C/C=C(/C)C(=O)O[C@@]12C[C@@H](C)[C@]3(O)C4C=C(C)C(=O)[C@@]4(O)CC(COC(C)=O)=C[C@H]3[C@@H]1C2(C)C (some centres undefined)
LC50 [1]: 191 µg/mL (≈ 404 µM)
EC50 (A498): 2.18 µg/mL (≈ 4.61 µM)
EC50 (A549): 18.9 µg/mL (≈ 40 µM)
EC50 (MCF7): 41.8 µg/mL (≈ 88.4 µM)
EC50 (MIA PaCa-2): 30.3 µg/mL (≈ 64.2 µM)
EC50 (HT-29): 30.8 µg/mL (≈ 65.1 µM)
EC50 (PC-3): 27.7 µg/mL (≈ 58.6 µM)

CC1=CC2[C@@]3(O)[C@H](C)C[C@]4(OC(=O)CCCCCCC[C@H]5C[C@@H]5C)[C@H]([C@@H]3C(C)=C(CO)C[C@]2(O)C1=O)C4(C)C (some centres undefined)
EC50 (A549): 2.85 µg/mL (≈ 5.25 µM)
EC50 (MIA PaCa-2): 1.92 µg/mL (≈ 3.54 µM)
EC50 (PC-3): 2.44 µg/mL (≈ 4.5 µM)

COc1cccc2c1C(=O)c1c(O)c3c(c(O)c1C2=O)C[C@@](O)(C(=O)CO)C[C@@H]3O[C@H]1C[C@H](N)[C@H](O)[C@H](C)O1 [DOXORUBICIN]
EC50 (A498): 1.87 µg/mL (≈ 3.44 µM)
EC50 (MIA PaCa-2): 1.63 µg/mL (≈ 3 µM)

From ChEMBL document CHEMBL1129484, “Selectively cytotoxic diterpenes from Euphorbia poisonii” (J Med Chem, 1996)
